This note sets out measurements from ChEMBL document CHEMBL1126067, “Inhibitors of cholesterol biosynthesis. 6. trans-6-[2-(2-N-heteroaryl-3,5-disubstituted- pyrazol-4-yl)ethyl/ethenyl]tetrahydro-4-hydroxy-2H-pyran-2-ones” (J Med Chem, 1992).

Assay [1] deals with T1, 3-hydroxy-3-methylglutaryl-coenzyme A reductase (Rattus norvegicus) (UniProt P51639).
T1 sequence (whole entry): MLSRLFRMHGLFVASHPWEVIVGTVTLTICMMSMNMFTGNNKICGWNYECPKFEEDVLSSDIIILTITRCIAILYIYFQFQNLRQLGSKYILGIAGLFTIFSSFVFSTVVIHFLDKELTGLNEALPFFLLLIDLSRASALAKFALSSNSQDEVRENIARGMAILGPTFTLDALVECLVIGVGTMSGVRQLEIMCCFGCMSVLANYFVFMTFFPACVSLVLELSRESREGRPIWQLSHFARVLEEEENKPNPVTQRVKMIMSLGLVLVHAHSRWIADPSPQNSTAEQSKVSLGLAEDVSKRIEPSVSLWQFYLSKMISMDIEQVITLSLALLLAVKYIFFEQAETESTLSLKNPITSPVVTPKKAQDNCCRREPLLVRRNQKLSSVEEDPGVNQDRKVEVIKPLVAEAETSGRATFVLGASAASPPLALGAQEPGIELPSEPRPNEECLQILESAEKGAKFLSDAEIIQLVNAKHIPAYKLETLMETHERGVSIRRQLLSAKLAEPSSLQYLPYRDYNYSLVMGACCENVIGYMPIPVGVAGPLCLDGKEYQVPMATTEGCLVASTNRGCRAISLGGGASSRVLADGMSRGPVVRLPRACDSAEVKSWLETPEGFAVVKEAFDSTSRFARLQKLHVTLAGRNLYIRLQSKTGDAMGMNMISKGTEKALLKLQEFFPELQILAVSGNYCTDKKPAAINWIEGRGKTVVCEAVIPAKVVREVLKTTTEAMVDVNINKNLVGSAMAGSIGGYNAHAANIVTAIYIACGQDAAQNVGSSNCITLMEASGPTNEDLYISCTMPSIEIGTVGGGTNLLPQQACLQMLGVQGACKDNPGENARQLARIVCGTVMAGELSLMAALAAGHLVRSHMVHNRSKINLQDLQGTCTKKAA
In words: Tested in vivo for the inhibition of cholesterol biosynthesis in chow-fed rats at 1.0 mg/kg. It counts as functional, organism-based. Also on record: dose 1 mg/kg. An outline of the steps: (§1)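 Acute in vivo cholesterol synthesis (AICS) in normal chow-fed rats. Compounds dosed in DMA/PEG solution, 1.0 mg/kg po unless stated otherwise. Synthesis measured as incorporation of [1-14C]acetate into plasma sterols.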

The test system of assay [2] is Canis familiaris. In words: Hypocholesterolemic activity in Cholestyramine-primed Beagle dogs at dose of 0.1 mg/kg two weeks after. It counts as functional, Canis lupus familiaris. An outline of the steps: (§2)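 Beagle dogs pretreated with cholestyramine resin, then given resin plus inhibitor. Plasma cholesterol read after 2 and 4 weeks of drug treatment. Values are mean percent change from pretreatment values within the same group; significance versus untreated controls at p < 0.05.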

For assay [3], the system named is Rattus norvegicus. In words: The compound was tested in vivo for the inhibition of cholesterol biosynthesis in chow-fed rats at 1.0 mg/kg. The assay is classed as functional. An outline of the steps:
as §1

Assay [4] concerns Canis familiaris. In words: Hypocholesterolemic activity in Cholestyramine-primed Beagle dogs at dose of 0.3 mg/kg two weeks after. It counts as functional, Canis lupus familiaris. An outline of the steps: as §2
For assay [5], the system named is Canis familiaris. Kind of assay: Hypocholesterolemic activity in Cholestyramine-primed Beagle dogs at dose of 0.1 mg/kg four weeks after. It counts as functional, Canis lupus familiaris. In outline:
as §2

The subject of assay [6] is Canis familiaris. Kind of assay: Hypocholesterolemic activity in Cholestyramine-primed Beagle dogs at dose of 1.0 mg/kg two weeks after. The assay is classed as functional, Canis lupus familiaris. In outline: as §2
Assay [7] concerns Canis familiaris. Kind of assay: Hypocholesterolemic activity in Cholestyramine-primed Beagle dogs at dose of 0.3 mg/kg four weeks after. The assay is classed as functional, Canis lupus familiaris. An outline of the steps:
as §2

Assay [8] deals with Canis familiaris. Kind of assay: Hypocholesterolemic activity in Cholestyramine-primed Beagle dogs at dose of 1.0 mg/kg four weeks after. The assay is classed as functional, Canis lupus familiaris. An outline of the steps: as §2
Assay [9] deals with Rattus norvegicus. Kind of assay: The compound in lactone form was tested in vivo for the inhibition of cholesterol biosynthesis in chow-fed rats at 1.0 mg/kg. The assay is classed as functional. In outline:
as §1

The subject of assay [10] is Rattus norvegicus. Kind of assay: The compound was tested in vivo for the inhibition of cholesterol biosynthesis in chow-fed rats. It counts as functional. In outline: as §1
Assay [11] deals with Rattus norvegicus. Kind of assay: The compound was tested in vivo for the inhibition of cholesterol biosynthesis in chow-fed rats at 1.0 mg/kg. It counts as functional. In outline:
as §1

Assay [12] concerns Rattus norvegicus. Kind of assay: The compound form was tested in vivo for the inhibition of cholesterol biosynthesis in chow-fed rats at 1.0 mg/kg; not determined. It counts as functional. An outline of the steps:
as §1

`CC(C)c1nn(-c2ccccc2)c(-c2ccc(F)cc2)c1/C=C/[C@@H](O)C[C@@H](O)CC(=O)O` returned an inhibition in assay [1] of 94%.
Same read-out and setting: the same measure for `CC(C)c1nn(-c2ccccn2)c(-c2ccc(F)cc2)c1/C=C/[C@@H]1C[C@@H](O)CC(=O)O1` (stereo in doubt; 10a): 83%.
In assay [1], `CC(C)c1nn(-c2ccc3ccccc3n2)c(-c2ccc(F)cc2)c1/C=C/[C@@H](O)C[C@@H](O)CC(=O)O` came in with an inhibition of 69%.
The same measure, in the same setting: next, `CC(C)c1nn(-c2cnccn2)c(-c2ccc(F)cc2)c1/C=C/[C@@H]1C[C@@H](O)CC(=O)O1` (stereo in doubt; 10b): 80%; `CC(C)c1nn(-c2nc3ccccc3s2)c(-c2ccc(F)cc2)c1/C=C/[C@@H](O)C[C@@H](O)CC(=O)O`: 51%.
Consider `CC[C@H](C)C(=O)O[C@H]1C[C@@H](C)C=C2C=C[C@H](C)[C@H](CC[C@@H]3C[C@@H](O)CC(=O)O3)[C@H]21` [LOVASTATIN], for which the Change in the assay on Canis familiaris [2] is on record as -7%; with Canis familiaris [4], -10%; with Canis familiaris [5] it was -1%; with Canis familiaris [6], -25%; with Canis familiaris [7], -2%; with Canis familiaris [8], -17%. The compound also registered an inhibition in vivo at 1 mg/kg in the assay on Rattus norvegicus [3] of 64%.
`CC(C)c1nn(-c2ccccc2)c(-c2ccc(F)cc2)c1CCC(O)C[C@@H](O)CC(=O)O` (some centres undefined): the inhibition in assay [1] amounted to 72%.
`CC(C)c1nn(-c2ccccn2)c(-c2ccc(F)cc2)c1/C=C/[C@@H]1C[C@@H](O)CC(=O)O1` (stereo in doubt; 20a) [listing 1 of 2 here]: the Change with Canis familiaris [2] is -20%; with Canis familiaris [4], -31%; in the assay with Canis familiaris [5], -16%; in the assay with Canis familiaris [6], -44%; in the assay with Canis familiaris [7], -32%; in the assay with Canis familiaris [8], -50%.
Turning to `CC(C)c1nn(-c2ccccn2)c(-c2ccc(F)cc2)c1/C=C/[C@@H](O)C[C@@H](O)CC(=O)O`, in the assay with Rattus norvegicus [9], the inhibition in vivo at 1 mg/kg was found to be 85%. The inhibition in assay [1] turned out to be 98%.
Take `CC(C)c1nn(-c2cnccn2)c(-c2ccc(F)cc2)c1/C=C/[C@@H](O)C[C@@H](O)CC(=O)[O-].[Na+]`: in the assay with Rattus norvegicus [10], the Inhibition was determined as 91%. The inhibition in [1] is 75%.
In the case of `CC(C)c1nn(-c2nc3ccccc3s2)c(-c2ccc(F)cc2)c1/C=C/[C@@H]1C[C@@H](O)CC(=O)O1`, the inhibition in [1] amounted to 30%.
As to `CC(C)c1nn(-c2ccccn2)c(-c2ccc(F)cc2)c1CCC1C[C@@H](O)CC(=O)O1` (some centres undefined), the inhibition in [1] is 58%.
Same read-out and setting: the same measure for `CC(C)c1nn(-c2ccccn2)c(-c2ccc(F)cc2)c1CCC(O)C[C@@H](O)CC(=O)O` (some centres undefined): 68%; for `CC(C)c1nn(-c2ccccn2)c(-c2ccc(F)cc2)c1/C=C/[C@@H]1C[C@@H](O)CC(=O)O1` (stereo in doubt; 20a) [listing 2 of 2 here]: 93%.
Regarding `CC(C)c1nn(-c2ccccc2)c(-c2ccc(F)cc2)c1CCC1C[C@@H](O)CC(=O)O1` (some centres undefined), 1 mg/kg produced 54% inhibition in vivo in the assay on Rattus norvegicus [11].
Take `CC[C@H](C)C(=O)O[C@H]1C[C@H](O)C=C2C=C[C@H](C)[C@H](CC[C@@H](O)C[C@@H](O)CC(=O)O)[C@H]21` [PRAVASTATIN]: at 1 mg/kg the inhibition in vivo in the assay with Rattus norvegicus [12] was 48%. Besides, the inhibition in assay [1] amounted to 48%.
In [1], `CC(C)c1nn(-c2cnccn2)c(-c2ccc(F)cc2)c1/C=C/[C@@H]1C[C@@H](O)CC(=O)O1` (stereo in doubt; 20b) returned an inhibition of 92%.
With `O=C(O)C[C@H](O)C[C@H](O)/C=C/c1c(C(F)(F)F)nn(-c2ccccn2)c1-c1ccc(F)cc1`, in assay [1], the inhibition amounted to 81%.
Same read-out and setting: next, `O=C1C[C@H](O)C[C@@H](/C=C/c2c(C(F)(F)F)nn(-c3ccccn3)c2-c2ccc(F)cc2)O1`: 60%.
Still for that read-out and setting: next, `CC(C)c1nn(-c2ccc3ccccc3n2)c(-c2ccc(F)cc2)c1/C=C/[C@@H]1C[C@@H](O)CC(=O)O1`: 75%.

Usually inhibition stands for the share of the control response that was lost under treatment. A word on the inhibition in vivo: it is the percentage by which the read-out fell short of the control. Broadly, the Inhibition is the relative decrease from the control value, in per cent. A lower Inhibition goes with a weak effect.
